KCC2 mod: KCC2 cotransporter modulators, thallium flux, primary screen, cell-based, HEK293 KCC2, FluoZin-2 fluorescence, MLSMR | Solute carrier family 12 member 5 (Homo sapiens), Q9H2X9 | KCC2 cells, thallium flux FluoZin-2 fluorescence | B-score of Tl+ flux slope (higher = more flux/activation; lower = inhibition) at 10 µM | 190,000 tested, 2.2% active | AID 1456, 2008;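 active means thallium flux slope and its plate-corrected score both differing from the plate sample mean at a set confidence after two filtering rounds, in either direction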;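 further: slope of fluorescence scaled to starting intensity during 10 to 20 s after thallium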
KCNK9 block: KCNK9 potassium channel inhibitors, primary screen, HEK293 cells, thallium flux | 310,000 tested, 1.2% active | B-score at 10 µM | AID 488922, 2010 | FluxOR thallium flux fluorescence; active compounds read low | Potassium channel subfamily K member 9 (Homo sapiens), Q9NPC2;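 active means ratio B-score over 3 SD below the library mean, with starting fluorescence within 5 SD of its mean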;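 further: negative B-score means less thallium flux so channel inhibition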
KCNQ1 pot: potentiators or activators of KCNQ1 channel, primary screen, cell-based, thallium flux, high-throughput | CHO-K1 KCNQ1, thallium flux FluxOR fluorescence; active compounds read high | B-score at 10 µM | 310,000 tested, 0.35% active;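 active means fluorescence ratio B-score, a plate-corrected score, at least three library SD, with initial intensity B-score within 5 SD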
Target sequence (P51787 whole entry, looked up): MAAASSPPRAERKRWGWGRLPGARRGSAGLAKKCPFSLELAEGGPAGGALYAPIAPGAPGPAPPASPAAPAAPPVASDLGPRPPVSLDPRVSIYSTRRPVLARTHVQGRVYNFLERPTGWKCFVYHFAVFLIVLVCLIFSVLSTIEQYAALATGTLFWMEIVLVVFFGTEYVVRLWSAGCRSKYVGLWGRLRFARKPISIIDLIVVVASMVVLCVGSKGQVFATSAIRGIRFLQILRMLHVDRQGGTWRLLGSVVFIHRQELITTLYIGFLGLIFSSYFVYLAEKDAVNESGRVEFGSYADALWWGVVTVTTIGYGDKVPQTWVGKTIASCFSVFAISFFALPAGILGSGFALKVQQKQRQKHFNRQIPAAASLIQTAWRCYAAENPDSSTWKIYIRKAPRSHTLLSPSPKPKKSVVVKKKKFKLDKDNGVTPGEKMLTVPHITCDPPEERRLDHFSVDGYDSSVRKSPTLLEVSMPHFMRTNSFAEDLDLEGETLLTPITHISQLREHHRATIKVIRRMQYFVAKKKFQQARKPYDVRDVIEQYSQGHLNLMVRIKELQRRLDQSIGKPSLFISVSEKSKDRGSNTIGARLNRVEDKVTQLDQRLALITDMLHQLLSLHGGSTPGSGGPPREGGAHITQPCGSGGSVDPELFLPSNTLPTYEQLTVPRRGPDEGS
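Material: CHO-K1 cells stably expressing KCNQ1. Medium: assay buffer for compound exposure, DMSO matched across wells. Reagent: K+/Tl+ depolarizing stimulus. Compound dosing: single-concentration screen. Times: 37 °C overnight plating, 90-min dark dye load, 20-min compound pretreatment. Technique: FluxOR Tl+ flux fluorescence.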
hERG protect: hERG rescue from dofetilide block, primary screen, cell-based, CHO-hERG, FluxOR thallium flux, dofetilide IC70 | dofetilide IC70 present | activation (rescue from dofetilide block), less the hit threshold, % at 10 µM | 310,000 tested, 0.51% active | AID 1511, 2009;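 active means activation above the mean of controls blocked by dofetilide plus 5 SD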;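 further: thallium influx through hERG after potassium depolarization seen as dye fluorescence rise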
KCNQ1 block: inhibitors of human KCNQ1 channel, primary screen, cell-based, thallium flux, high-throughput; Potassium voltage-gated channel subfamily KQT member 1 (Homo sapiens), P51787; CHO-K1 KCNQ1, FluxOR thallium flux fluorescence; active compounds read high; B-score at 10 µM; 310,000 tested, 1.3% active;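 active means compounds whose thallium flux B-score, printed positive for inhibition, exceeds three library SD while starting fluorescence stays within three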;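 further: channel opened by potassium depolarization with thallium stimulus after 20 min compound exposure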
KCNK3 inh: human KCNK3 channel inhibitors, primary screen, CHO cells, FluxOR thallium flux, B-score | FluxOR fluorescence; active compounds read low | B-score at 10 µM | 340,000 tested, 0.84% active | AID 602410, 2012;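 active means B-score under library mean minus 4 SD, starting fluorescence ratio at most library mean plus 5 SD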;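 further: more negative B-score means stronger inhibition of thallium flux through KCNK3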
KCC2 sec1: KCC2 modulators in sodium-free buffer, confirmation, cell-based, HEK293 KCC2, thallium flux, secondary assay | 3,700 tested, 15% active | shares compounds with KCC2 mod | AID 1713, 2009 | normalised thallium flux (F/F0 slope) at 10 µM | FluoZin2 fluorescence; active compounds read high;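 active means thallium flux slope above the same plate's solvent-only control mean plus 3 SD; inconclusive means the two replicate wells disagree; inactive means no significant difference from solvent-only control wells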
KCC2 bumet counter: thallium flux persisting under bumetanide in KCC2 cells, confirmation, counter-screen for KCC2 modulator project, cell-based, HEK293 KCC2, FluoZin2, secondary assay 3; shares compounds with KCC2 mod; HEK293-KCC2 + bumetanide/ouabain; active compounds read high; normalized thallium flux at 10 µM; 3,700 tested, 49% active;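 active means thallium entry rate above the same plate's blocked-transporter control wells by more than 3 SD; inconclusive means the two repeat wells disagree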;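 further: raw slope of fluorescence over initial fluorescence between 10 and 20 s after thallium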
KCC2 secondary2: KCC2 modulators without ouabain present, confirmation, cell-based, HEK293 KCC2, thallium flux, FluoZin2, secondary assay 2; shares compounds with KCC2 mod; thallium flux FluoZin2 fluorescence; actives lie on both sides; F/F0 rise rate, 10–20 s post-thallium; normalized thallium flux at 10 µM; 3,700 tested, 23% active; AID 1715, 2009;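 active means thallium flux slope more than 3 SD above or below the plate's solvent-only control mean, mostly below; inconclusive means the two repeat wells disagreed; inactive means no significant shift from solvent-only controls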;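 further: raw slope with 0.1% DMSO as baseline and bumetanide as block control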
HEK293 Tl flux: thallium flux modulation in parental HEK cells, confirmation, counter-screen for KCC2 modulator project, cell-based, counterscreen 1. shares compounds with KCC2 mod. HEK293 parental cells, thallium flux FluoZin2, ouabain; baseline-ratio fluorescence slope, 10–20 s after thallium. thallium flux rate (normalised fluorescence) at 10 µM. 3,700 tested, 46% active;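 active means thallium flux rate significantly above the same plate's solvent-only control wells, beyond their mean plus 3 SD; inconclusive means the two replicate wells gave conflicting results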
KCC2 retest ouab: KCC2 inhibitors and activators, ouabain retest, confirmation, HEK-KCC2 cells. shares compounds with KCC2 mod. HEK293-KCC2, thallium flux FluoZin2 fluorescence; bidirectional: low = inhibitor, high = activator. raw Tl+ flux slope (below DMSO = inhibition, above = activation) at 10 µM. 3,700 tested, 48% active. AID 1717, 2009;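 active means thallium flux slope beyond 3 SD from same-plate DMSO control mean in most replicates, usually higher, sometimes lower; inconclusive means repeat tests gave conflicting results; inactive means no significant difference from controls in most replicates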;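 further: slope of initial-normalized fluorescence between seconds 10 and 20 after thallium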
HEK293 Tl flux2: native HEK Tl+ uptake effects, second counter-screen – HEK cells, counterscreen 2, counter-screen for KCC2 modulator project, confirmation; shares compounds with KCC2 mod; HEK293 parental, thallium flux FluoZin-2 fluorescence slope; thallium flux slope at 10 µM; 3,700 tested, 33% active; AID 1718, 2009;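 active means thallium flux slope above the same plate's solvent-control mean plus 3 SD in both duplicate wells; inconclusive means duplicate wells that disagreed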;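 further: run without ouabain in cells lacking the KCC2 cotransporter; slope of fluorescence scaled to its starting value between 10 and 20 s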
* = called active by the depositor; i = inactive; u = inconclusive; x = no result shown. In the library only some 4.1% were active in any assay of this set; here they are far more common.

SMILES	KCC2 mod	KCNK9 block	KCNQ1 pot	hERG protect	KCNQ1 block	KCNK3 inh	KCC2 sec1	KCC2 bumet counter	KCC2 secondary2	HEK293 Tl flux	KCC2 retest ouab	HEK293 Tl flux2
COc1ccc(CCNC(=O)c2ccc(Cl)c(S(=O)(=O)N3CCCCCC3)c2)cc1	x	x	x	x	x	i	x	x	x	x	x	x
Cc1ccc(CC(=O)NCCC(=O)O)cc1	-0.012	i	i	-7	i	i	x	x	x	x	x	x
O=C(CSc1nnc(CNc2ccc(F)cc2)o1)c1ccccc1	-3.8*	i	i	0	i	i	0.0063	0.006	0.029	0.0069	0.017	0.0093
CC(=O)c1sc(NC(=O)c2ccc(C)c(C)c2)nc1C	0.36	i	i	-1	i	i	x	x	x	x	x	x
O=C(NC(=S)NN1CCCCC1c1cccnc1)c1ccc(Cl)cc1Cl (configuration not stated)	9.1*	i	i	-14	i	i	0.012*	0.021*	0.035	0.012*	u	u
CNC(=O)CSc1nc(N)c2c3c(sc2n1)CCC3	-5.8*	i	i	-7	i	i	0.011	0.0065	0.034	0.0077	0.022	0.01
CCOc1ccccc1NC(=O)C(=O)/C=C(\O)c1cc(OC)ccc1OC	5.8*	i	i	-11	i	i	0.006	0.026*	0.036	0.022*	0.029*	0.014*
CCC(CC)C(=O)Nc1nnc(S(=O)(=O)N2CCCC2)s1	x	i	i	-5	i	i	x	x	x	x	x	x
Cc1cccc(NS(=O)(=O)c2cccc(C(=O)N3CCCC(C(F)(F)F)C3)c2)c1 (configuration not stated)	x	i	i	-21	i	i	x	x	x	x	x	x
COC(=O)C(CC(C)C)NC(=O)c1ccc([N+](=O)[O-])cc1 (configuration not stated)	0.82	i	i	-5	i	i	x	x	x	x	x	x
CN1/C(=C\C=N\O)C(C)(C)c2ccccc21	-0.16	i	i	-4	i	i	x	x	x	x	x	x
Cc1cc(S(=O)(=O)N2CCOCC2)ccc1OCC(=O)Nc1ccccc1F	x	i	i	-11	i	i	x	x	x	x	x	x
CCOc1ncccc1C(=O)OCC(=O)c1ccc[nH]1	-4.1*	i	i	-13	i	i	0.01	0.0069	0.033	0.0043	0.021	0.012
CC(=O)NCCOC(=O)Nc1cccnc1	7.2*	i	i	-9	i	i	0.0059	0.005	u	u	0.019	0.01
CCCN1C(=O)/C(=C/c2ccc3c(c2)OCO3)NC1=S	45*	i	i	-4	i	i	0.026*	0.071*	0.035	0.092*	0.06*	0.022*
CCOc1cccc(-c2nnc3sc(COc4ccc(Cl)cc4)nn23)c1	-3.6*	i	i	-8	i	i	0.019	0.0046	0.028	0.0072	0.014	0.01
COc1cc2c(cc1OC)CN(C1CCCN(Cc3cc(Cl)ccc3O)C1)CC2 (configuration not stated)	x	i	i	-3	i	i	x	x	x	x	x	x
COc1cc(OC)cc(C2=NC3(CCC(C)CC3)NC2=S)c1 (configuration not stated)	18*	i	i	-6	i	i	0.012	0.019*	0.035	0.025*	u	0.011
CC(=O)OCC1OC(c2ccccc2)C(OC(C)=O)C(OC(C)=O)C1OC(C)=O (configuration not stated)	4.3*	i	i	-10	i	i	0.0064	0.005	u	0.0071	0.018	0.01
O=[N+]([O-])c1ccc(CSc2nnc(SCc3ccccc3)s2)cc1	-5.4*	i	i	-16	i	i	0.0066	0.0048	0.024*	0.0069	0.014*	0.0093
COc1cc(/C=N/NC(=O)c2ccncc2)ccc1OC(=O)c1ccccc1Cl	x	i	i	-22	i	i	x	x	x	x	x	x
S=c1[nH]c(-c2ccccc2)cn1/N=C/c1cccc2ccccc12	58*	i	14*	69*	i	i	0.0079	0.079*	0.077*	0.078*	0.086*	0.07*
CCCS(=O)(=O)N1CCCC(C(=O)NCC(OC)OC)C1 (configuration not stated)	0.72	i	i	2	i	i	x	x	x	x	x	x
CCC(OC(=O)C1=Cc2ccccc2OC1)C(=O)NCc1ccco1 (configuration not stated)	-2.8*	i	i	-6	i	i	0.0078	0.0069	0.032	0.0075	u	0.011
O=C(N/N=C/c1cn(-c2cccs2)nc1-c1ccccc1)c1ccccc1O	5.4*	i	i	-11	i	i	0.0096	0.019*	0.032	0.011*	0.023	u
CCOc1ccccc1N1CN(C2CCCCC2)CNC1=S	0.95	i	i	-15	i	i	x	x	x	x	x	x
CCCc1cnc(NCCNCC(O)COc2ccc(Cl)c(Cl)c2)nc1 (configuration not stated)	0.27	i	i	-33	i	i	x	x	x	x	x	x
